This note sets out measurements from ChEMBL document CHEMBL1132303, “Novel pyrimidine and purine derivatives of L-ascorbic acid: synthesis and biological evaluation” (J Med Chem, 1999).

Each structure is given as a SMILES string.

One assay has as its system CCRF-CEM. In words: The compound was tested for growth inhibitory activity against CEM/0 tumor cell lines. The settings on record: Homo sapiens. In kind it is functional, cell-based.
The test system of assay [1] is HEL. In words: The compound was tested for cytotoxic concentration required to reduce human embryonic lung cell growth by 50%. It is filed as functional, cell-based. The method, boiled down: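 Human embryonic lung cell growth measured. Value is the concentration reducing cell growth by 50%.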
A further assay deals with MIA PaCa-2. In words: The compound was tested for growth inhibitory activity against MiaPaCa2 tumor cell lines. In kind it is functional, cell-based. The settings on record: Homo sapiens. The method, boiled down:
(§1)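 Monolayer cells in DMEM with 10% FBS, 2 mM glutamine, penicillin/streptomycin, 37 °C, 5% CO2, plated at 1.5 × 10^4/mL (HeLa, Hep2, MCF7, MiaPaCa2) or 2 × 10^4/mL (Hef522). MTT read-out, percent growth versus untreated controls. Mean of three parallel samples in three experiments; IC50 reported.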

The subject of assay [2] is HEL. The assay can be described thus: Minimum cytotoxic concentration that causes a microscopically detectable alteration of cell morphology in human embryonic lung cells. In kind it is functional, cell-based. The method, boiled down: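 Human embryonic lung cells checked under the microscope. Minimum concentration producing a detectable change in cell morphology.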

Assay [3] concerns HEL. In words: The compound was tested for antiviral activity by measuring the concentration required to reduce plaque formation against Varicella zoster TK-(deficient) YS/R strain. It is filed as functional, cell-based. The settings on record: Homo sapiens. The method, boiled down:
(§2)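 Plaque reduction in human embryonic lung cells with 20 PFU virus input. EC50 is the concentration that cuts plaque formation by 50%.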

The subject of the next assay is HeLa. In words: The compound was tested for growth inhibitory activity against HeLa tumor cell lines. In kind it is functional, cell-based. Particulars: Homo sapiens. The method, boiled down: as §1
Another assay relates to MCF7. In words: The compound was tested for growth inhibitory activity against MCF-7 tumor cell lines. It is filed as functional, cell-based. The settings on record: Homo sapiens. The method, boiled down: as §1
Assay [4] concerns HEL. The assay can be described thus: The compound was tested for antiviral activity by measuring the concentration required to reduce plaque formation against cytomegalo virus Davis strain. The settings on record: Homo sapiens. It is filed as functional, cell-based. The method, boiled down: as §2
Another assay concerns L1210. In words: The compound was tested for growth inhibitory activity against L1210/0 tumor cell lines. It is filed as functional, cell-based. Particulars: Mus musculus.
Another assay relates to FM3A. In words: The compound was tested for growth inhibitory activity against FM3A/0 tumor cell lines. In kind it is functional, cell-based. Particulars: Mus musculus.
Assay [5] relates to HEL. The assay can be described thus: The compound was tested for antiviral activity by measuring the concentration required to reduce plaque formation against Varicella zoster TK+OKA strain. Particulars: Homo sapiens. In kind it is functional, cell-based. The method, boiled down: as §2
The test system of assay [6] is HEL. In words: The compound was tested for antiviral activity by measuring the concentration required to reduce plaque formation against cytomegalo virus AD-169 strain. It is filed as functional, cell-based. The settings on record: Homo sapiens. The procedure, abridged: as §2
The test system of assay [7] is HEL. In words: The compound was tested for antiviral activity by measuring the concentration required to reduce plaque formation against Varicella zoster TK-(deficient) 07/1 strain. It is filed as functional, cell-based. Particulars: Homo sapiens. The method, boiled down:
as §2

The subject of the next assay is HEp-2. The assay can be described thus: The compound was tested for growth inhibitory activity against Hep2 tumor cell lines. It is filed as functional, cell-based. The settings on record: Homo sapiens. The procedure, abridged:
as §1

Assay [8] concerns Hef522 normal fibroblasts (human). The assay can be described thus: The compound was tested for growth inhibitory activity against normal fibroblast (Hef522).
For a further assay, the system named is MOLT-4. In words: The compound was tested for growth inhibitory activity against Molt4/C8 tumor cell lines. It is filed as functional, cell-based. The settings on record: Homo sapiens.
The subject of assay [9] is HEL. In words: The compound was tested for antiviral activity by measuring the concentration required to reduce plaque formation against Varicella zoster TK+YS strain. In kind it is functional, cell-based. Particulars: Homo sapiens. The method, boiled down:
as §2

In the case of `O=C1O/C(=C\Cn2cnc3c(-n4cccc4)ncnc32)C(OCc2ccccc2)=C1OCc1ccccc1`, the IC50 – broadly, the point on the concentration scale where inhibition reaches its midpoint – in the assay with CCRF-CEM was 5.8 µM; in the assay with HEL [1], 4 µM; in the assay on MIA PaCa-2, above 100 µM; with HEL [3], 0.6 µM; in the assay on HeLa, 70 µM; in the assay on MCF7, above 100 µM. Moreover, the IC50 in the assay with HEL [4] is above 0.5 µM; with L1210 it was 110 µM; in the assay on FM3A, above 200 µM; with HEL [5], 1.2 µM; with HEL [6] it was above 0.5 µM; with HEL [7], 2.8 µM. Moreover, the IC50 in the assay with HEp-2 is above 100 µM; in assay [8], above 100 µM; in the assay on MOLT-4, 3.9 µM; in the assay with HEL [9], 1.5 µM. This molecule came in with an MCC with HEL [2] of 20 µM.
With `O=C1O/C(=C\Cn2cc(F)c(=O)[nH]c2=O)C(OCc2ccccc2)=C1OCc1ccccc1`, the IC50 with CCRF-CEM is 15.1 µM; with HEL [1] it was 9 µM; in the assay on MIA PaCa-2 it was 40 µM; in the assay with HEL [3], 2.7 µM; in the assay with HeLa it was 40 µM; in the assay with MCF7 it was 60 µM. The IC50 with HEL [4] came to 3.5 µM; with L1210, 5.1 µM; with FM3A, 3.4 µM; in the assay with HEL [5], 2.6 µM; in the assay with HEL [6], 3.5 µM; with HEL [7], 3.5 µM. The IC50 in the assay with HEp-2 is 20 µM; in assay [8], 40 µM; in the assay with MOLT-4 it was 10.9 µM; in the assay on HEL [9], 3.8 µM. In the assay with HEL [2], the MCC was 20 µM.
Consider `O=C1O/C(=C\Cn2cc(Br)c(=O)[nH]c2=O)C(OCc2ccccc2)=C1OCc1ccccc1`, for which the half-inhibitory concentration (IC50) in the assay on CCRF-CEM was determined as 3.5 µM; in the assay with HEL [1], 3 µM; in the assay with MIA PaCa-2 it was 80 µM; in the assay with HEL [3], 1 µM; with HeLa, 30 µM; in the assay on MCF7 it was 40 µM. Moreover, the IC50 was above 2 µM with HEL [4]; 7.5 µM with L1210; 17.1 µM with FM3A; 1.3 µM with HEL [5]; above 2 µM with HEL [6]; above 2 µM in the assay on HEL [7]. Moreover, the IC50 in the assay on HEp-2 is 90 µM; in [8], 30 µM; in the assay with MOLT-4, 3.9 µM; with HEL [9], above 2 µM. This molecule also yielded an MCC with HEL [2] of 5 µM.
As to `O=C1O/C(=C/Cn2cnc3ncnc(Cl)c32)C(OCc2ccccc2)=C1OCc1ccccc1`, the IC50 was 4.4 µM in the assay with CCRF-CEM; 20 µM with HEL [1]; 40 µM in the assay on MIA PaCa-2; 3.8 µM in the assay on HEL [3]; 30 µM in the assay with HeLa; above 100 µM in the assay with MCF7. Moreover, the IC50 in the assay with HEL [4] is above 5 µM; in the assay on L1210, 4.1 µM; in the assay with FM3A it was 11.4 µM; in the assay on HEL [5], 5 µM; with HEL [6], above 5 µM; in the assay with HEL [7], above 5 µM. In addition, the IC50 with HEp-2 is 60 µM; in assay [8], 20 µM; in the assay on MOLT-4, 6.8 µM; in the assay on HEL [9], above 5 µM. In addition, in the assay on HEL [2], the MCC stood at 20 µM.
With `O=C1O/C(=C\Cn2cc(Cl)c(=O)[nH]c2=O)C(OCc2ccccc2)=C1OCc1ccccc1`, the IC50 with CCRF-CEM was 6 µM; in the assay on HEL [1], 3 µM; in the assay on MIA PaCa-2, 40 µM; in the assay with HEL [3], 1 µM; in the assay with HeLa, 40 µM; in the assay with MCF7, 60 µM. Further, the IC50 was above 2 µM with HEL [4]; 12.2 µM with L1210; 16.9 µM in the assay on FM3A; 1.3 µM with HEL [5]; above 2 µM with HEL [6]; above 2 µM in the assay on HEL [7]. Also, the concentration for half-maximal inhibition (IC50) was 20 µM in the assay with HEp-2, 30 µM in assay [8], 6.1 µM with MOLT-4 and above 2 µM in the assay with HEL [9]. The MCC in the assay on HEL [2] turned out to be 5 µM.
On to `O=C1O/C(=C\Cn2cnc3c(Cl)ncnc32)C(OCc2ccccc2)=C1OCc1ccccc1`, for which the IC50 in the assay with CCRF-CEM is 15.9 µM; in the assay on HEL [1] it was 8 µM; with MIA PaCa-2, 60 µM; in the assay on HEL [3] it was above 5 µM; in the assay on HeLa, 30 µM; in the assay with MCF7, 40 µM. Also, the concentration for half-maximal inhibition (IC50) in the assay on HEL [4] was above 5 µM; in the assay with L1210, 11.6 µM; in the assay on FM3A it was 16.4 µM; with HEL [5], above 5 µM; in the assay with HEL [6], above 5 µM; with HEL [7], above 5 µM. Moreover, the IC50 with HEp-2 was 60 µM; in assay [8] it was 50 µM; in the assay on MOLT-4, 14.8 µM; in the assay with HEL [9], above 5 µM. The MCC with HEL [2] was found to be 20 µM.
As for `O=C1O/C(=C\Cn2cc(I)c(=O)[nH]c2=O)C(OCc2ccccc2)=C1OCc1ccccc1`, the IC50 was 3.3 µM in the assay with CCRF-CEM; 3 µM in the assay with HEL [1]; 80 µM in the assay with MIA PaCa-2; 1 µM in the assay on HEL [3]; 30 µM in the assay on HeLa; 70 µM with MCF7. The IC50 was above 2 µM in the assay on HEL [4]; 7.5 µM with L1210; 22.6 µM in the assay on FM3A; 1.3 µM in the assay on HEL [5]; above 2 µM with HEL [6]; above 2 µM in the assay on HEL [7]. The half-inhibitory concentration (IC50) is 10 µM with HEp-2, 40 µM in [8], 3.9 µM in the assay with MOLT-4 and 1.4 µM in the assay with HEL [9]. In the assay with HEL [2], this molecule registered an MCC of 5 µM.
In the case of `O=C1O/C(=C\Cn2ccc(=O)[nH]c2=O)C(OCc2ccccc2)=C1OCc1ccccc1`, the IC50 came out at 13 µM in the assay with CCRF-CEM; 5 µM in the assay with HEL [1]; 30 µM in the assay on MIA PaCa-2; 1.8 µM in the assay on HEL [3]; 50 µM in the assay with HeLa; 20 µM in the assay with MCF7. Besides, the concentration for half-maximal inhibition (IC50) in the assay on HEL [4] is 3.5 µM; with L1210 it was 12.9 µM; with FM3A, 17.7 µM; with HEL [5], 3 µM; in the assay with HEL [6], 3.5 µM; with HEL [7], 3.4 µM. In addition, the IC50 with HEp-2 is 40 µM; in [8] it was 50 µM; with MOLT-4 it was 4.8 µM; in the assay with HEL [9], 3.4 µM. The MCC with HEL [2] is 20 µM.
With `O=C1O/C(=C\Cn2cc(C(F)(F)F)c(=O)[nH]c2=O)C(OCc2ccccc2)=C1OCc1ccccc1`, the IC50 in the assay with CCRF-CEM worked out at 1.6 µM; in the assay on HEL [1] it was 1 µM; with MIA PaCa-2, 30 µM; in the assay on HEL [3] it was 0.3 µM; with HeLa, 20 µM; in the assay with MCF7, 40 µM. Besides, the 50% inhibitory concentration (IC50) in the assay on HEL [4] is 0.4 µM; with L1210, 2 µM; with FM3A it was 3.6 µM; in the assay with HEL [5], 0.3 µM; in the assay on HEL [6], above 0.5 µM; in the assay on HEL [7], 0.5 µM. The half-inhibitory concentration (IC50) in the assay on HEp-2 stood at 40 µM; in assay [8] it was 60 µM; in the assay with MOLT-4, 0.9 µM; in the assay on HEL [9], 0.5 µM. In the assay on HEL [2], this molecule yielded an MCC of 2 µM.
On to `Nc1nc2c(ncn2COCCO)c(=O)[nH]1` [ACYCLOVIR], for which the IC50 in the assay with HEL [1] was above 100 µM; in the assay with HEL [3] it was 12 µM; in the assay with HEL [5] it was 0.16 µM; in the assay with HEL [7] it was 17 µM; in the assay on HEL [9], 0.78 µM. In addition, in the assay with HEL [2], the MCC was above 50 µM.
Take `O=c1[nH]c(=O)n([C@H]2C[C@H](O)[C@@H](CO)O2)cc1/C=C/Br` [BRIVUDINE]: the IC50 was above 100 µM in the assay on HEL [1]; above 50 µM in the assay on HEL [3]; 0.001 µM in the assay with HEL [5]; above 50 µM in the assay on HEL [7]; 0.005 µM in the assay with HEL [9]. In addition, the MCC in the assay with HEL [2] was above 50 µM.
Regarding `Nc1nc2c(ncn2COC(CO)CO)c(=O)[nH]1` [GANCICLOVIR], the results for the IC50 in the assay on HEL [1], in the assay with HEL [4] and in the assay on HEL [6] were above 50 µM, 5 µM and 1 µM, respectively. This molecule gave an MCC in the assay on HEL [2] above 50 µM.
